Reference: PubChem BioAssay
Records with an inconclusive call do not appear.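 The calls were made as follows, unless noted: active = viability at or below 27.92% in each of two runs, the all-compound median minus 4 SD; inconclusive = no clear call, values can overlap the other calls; inactive = the rest.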

What was measured:
[1] = S. cerevisiae growth inhibition in permissive medium (OD615), pilot counter-assay for S. cerevisiae lifespan shortening project, permissive growth control (AID 705;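 active = growth inhibition above 25% in both replicates, a cutoff set 3 SD above the mean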); conditions: OD615, 24 h, at 10 µM, active compounds read high
How it was run: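 Test system: Saccharomyces cerevisiae strain carrying genetically modified DeaD replicative-lifespan system; buffer or medium: SC raffinose/galactose permissive medium; dosing: one dose 10 µM, DMSO 0.25% final; times: 24 h exposure, 30 °C; measured by: OD at 615 nm; read-out basis: growth inhibition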

[2] = S. cerevisiae growth inhibition in restrictive medium, OD615, pilot screen, restrictive growth control, yeast lifespan reduction project (AID 706;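 active = growth inhibition above a set limit, 3 SD over mean compound inhibition, in both replicates, cut at about 43% in these data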;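 also: modified DeaD lifespan yeast strain shifted to restrictive glucose medium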); conditions: OD615, 48 h, at 10 µM, active compounds read high
How it was run: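 material = engineered S. cerevisiae DeaD strain | buffer or medium = glucose-based CSMM-D restrictive medium | dosing = one concentration, 10 µM final, 0.25% DMSO | schedule = 4 h pre-growth plus 48 h compound exposure, 30 °C | detection = OD615 absorbance reading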

[3] = doxorubicin toxicity protection in MRP-1 cells – H69AR cells, CellTiter-Glo, duplicate, MRP-1 activator project, pilot screen (AID 807;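 active = viability increase at or above a cutoff of the median across tested compounds plus 3 SD, cut at about 8.5% in these data, passing the limit was not always enough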;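 also: compound pretreatment 18-22 h then 72 h combined with doxorubicin; 0% = doxorubicin alone and 100% = vehicle without doxorubicin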); conditions: H69AR viability with doxorubicin, CellTiter-Glo luminescence; at 10 µM; active compounds read high
[4] = viability of HCT116 without oncogenic beta-catenin – human colon tumor cells, pilot screen (AID 823;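 active = cell viability at or below a set limit in both duplicate runs, the limit being the all-compound median minus 4 SD, cut at about 23% in these data, passing the limit was not always enough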;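 also: 0% = wells killed by 20 µM Hyamine and 100% = untreated DMSO cell wells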); conditions: HCT116 beta-catenin knockout viability, CellTiter-Glo, 60 h; at 10 µM; active compounds read low
[5] = viability of PTEN-null HCT116 cells – cell-based, HCT116 clonal line, CellTiter-Glo, pilot screen (AID 824); conditions: HCT116 PTEN-deleted viability, 60 h, at 10 µM, active compounds read low;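 also: 0% = 20 µM Hyamine control and 100% = vehicle cell control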
[6] = RAM pathway blockade in budding yeast – dse1pr::URA3 reporter, 5-FOA selection, pilot screen (AID 869;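 active = inhibition over a set limit, the all-compound mean plus 3 SD, in both replicate runs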;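 also: 0% = DMSO wells with no growth and 100% = 10 µM 1-NA-PP1 with full growth; RAM network block rescues cells from 5-FOA so hits raise OD615 growth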); conditions: S. cerevisiae dse1pr::URA3 5-FOA growth, OD615, 2 d; at 10 µM; active compounds read high; strain carries analog-sensitive mutant Cbk1 kinase
[7] = RAM signaling pathway blockade in yeast – S. cerevisiae, Pdr1DBD-CYC8 efflux-inhibited sensitized strain, primary screen (AID 1298;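 active = RAM network inhibition above 8.4% in each of two replicates, 3 SD over the compound average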;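 also: 0% = DMSO untreated cells without growth and 100% = 10 µM 1-NA-PP1 full growth; higher means more yeast growth rescued from 5-FOA killing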); conditions: S. cerevisiae cbk1-as DSE1-URA3 strain, 5-FOA growth OD615, 2 d; at 50 µM; active compounds read high

Cc1cc(Nc2ccc(Br)cc2F)n2ncnc2n1
inactive: growth inhibition [1] -2.09% | growth inhibition [2] 11.9% | viability increase [3] -3.52% | viability [4] 90.6% | viability [5] 87.2% | inhibition [6] 0.76% | RAM network inhibition [7] -0.94%

CC(=O)c1ccc(OCC(O)CN2CCC(C)CC2)cc1 (stereo not drawn)
inactive: growth inhibition [1] -0.26% | growth inhibition [2] 9.25% | viability increase [3] -0.16% | viability [4] 101% | viability [5] 101% | inhibition [6] 0.54% | RAM network inhibition [7] -2.94%

COc1cccc(NC(=O)c2ccncc2)c1
inactive: growth inhibition [1] -9.44% | growth inhibition [2] -11% | viability increase [3] -3.81% | viability [4] 94.3% | viability [5] 100% | inhibition [6] 1.18% | RAM network inhibition [7] 4.2%

O=C(Cn1c(=O)[nH]c2ccsc2c1=O)NC1CCCCC1
inactive: growth inhibition [1] -3.32% | growth inhibition [2] -5.46% | viability increase [3] 0.65% | viability [4] 94.9% | viability [5] 93.9% | inhibition [6] 1.41% | RAM network inhibition [7] -1.43%

CC(=O)c1ccc(NC(=O)CN2C(=O)COc3ccc(Cl)cc32)cc1
inactive: growth inhibition [1] -16.9% | growth inhibition [2] -13.2% | viability increase [3] -2.36% | viability [4] 84% | viability [5] 79.2% | inhibition [6] 2.46% | RAM network inhibition [7] 5.11%

Cc1c(NS(=O)(=O)CC23CCC(CC2=O)C3(C)C)c(=O)n(-c2ccccc2)n1C (stereo not drawn)
inactive: growth inhibition [1] 5.19% | growth inhibition [2] -4.44% | viability increase [3] -2.6% | viability [4] 99.5% | viability [5] 96.4% | inhibition [6] 2.22% | RAM network inhibition [7] 3.5%

O=C(NCCc1csc(-c2cccnc2)n1)c1ccco1
inactive: growth inhibition [1] 4.59% | growth inhibition [2] 4.47% | viability increase [3] -4.68% | viability [4] 105% | viability [5] 98.6% | inhibition [6] 0.97% | RAM network inhibition [7] 2.36%

CN(Cc1ccccc1)c1nnc(N)s1
inactive: growth inhibition [1] 0.13% | growth inhibition [2] -3.49% | viability increase [3] -2% | viability [4] 105% | viability [5] 102% | inhibition [6] 0.935% | RAM network inhibition [7] 2.5%

Cc1cc(S(=O)(=O)N2CCN(Cc3ccccc3)CC2)c(C)s1
inactive: growth inhibition [1] -11.6% | growth inhibition [2] 0.51% | viability increase [3] -1.58% | viability [4] 77.1% | viability [5] 81.1% | inhibition [6] 1.35% | RAM network inhibition [7] 4.48%

COc1ccc(C2N(c3cccc(Cl)c3)C(=O)C3CCCN32)cc1 (stereo not drawn)
inactive: growth inhibition [1] 6.5% | growth inhibition [2] 6.72% | viability increase [3] -2.85% | viability [4] 102% | viability [5] 98.1% | inhibition [6] 0.115% | RAM network inhibition [7] -1.65%

CN(C)CCNc1nc2c(c(=O)[nH]c(=O)n2C)n1CCCc1ccccc1
inactive: growth inhibition [1] -14.9% | growth inhibition [2] 4.34% | viability increase [3] -1.16% | viability [4] 93.1% | viability [5] 93.9% | inhibition [6] 2.04% | RAM network inhibition [7] 0.47%

CCOC(=O)c1nnn(-c2nonc2N)c1COc1ccccc1
inactive: growth inhibition [1] -15.7% | growth inhibition [2] -5.9% | viability increase [3] -2.43% | viability [4] 89.5% | viability [5] 87.4% | inhibition [6] 0.05% | RAM network inhibition [7] 3.66%

COc1ccc2oc(C(=O)C3CC3)c(NC(=O)CCCN3C(=O)c4ccccc4C3=O)c2c1
inactive: growth inhibition [1] 2.6% | growth inhibition [2] 6.11% | viability increase [3] -3.63% | viability [4] 102% | viability [5] 93.6% | inhibition [6] 0.995% | RAM network inhibition [7] 3.53%

Nc1nc2n(n1)C(c1ccco1)CC(c1ccc(F)cc1)N2 (stereo not drawn)
inactive: growth inhibition [1] -0.245% | growth inhibition [2] 11.6% | viability increase [3] 1.69% | viability [4] 98.4% | viability [5] 101% | inhibition [6] 0.45% | RAM network inhibition [7] 4.49%

CCOC(=O)N1CCC(NC(=O)c2cc3c(C)nc4ccccc4c3o2)CC1
inactive: growth inhibition [1] -14.7% | growth inhibition [2] -11.2% | viability increase [3] -3.16% | viability [4] 92.6% | viability [5] 91.5% | inhibition [6] 0.54% | RAM network inhibition [7] 3.54%

CCN(CC)P1(=O)OC(c2cc(OC)c(OC)c(OC)c2)=Nc2c1c(C)nn2-c1ccccc1 (stereo not drawn)
inactive: growth inhibition [1] -7.12% | growth inhibition [2] -13.3% | viability increase [3] -2.38% | viability [4] 95.8% | viability [5] 92.8% | inhibition [6] 1.87% | RAM network inhibition [7] 2.4%

COC(=O)C1=C(C)N(Cc2cccnc2)C(=O)C1
inactive: growth inhibition [1] -10.7% | growth inhibition [2] -8.8% | viability increase [3] -1.77% | viability [4] 98.7% | viability [5] 102% | inhibition [6] 2.84% | RAM network inhibition [7] 5.02%

CCOC(=O)Cc1nnc(NC(=O)CSc2nncn2C)s1
inactive: growth inhibition [1] -1.1% | growth inhibition [2] 7.44% | viability increase [3] -0.06% | viability [4] 98.5% | viability [5] 94.5% | inhibition [6] 1.5% | RAM network inhibition [7] 2.87%

COc1ccc(CN2CCN(c3cccc(C)c3C)CC2)cc1OC
inactive: growth inhibition [1] -8.54% | growth inhibition [2] -1.75% | viability increase [3] -1.96% | viability [4] 51.8% | viability [5] 54% | inhibition [6] 1.5% | RAM network inhibition [7] 1.07%

O=C(Nc1ccc(F)cc1F)N1CCN(C/C=C/c2ccccc2)CC1
inactive: growth inhibition [1] -1.48% | growth inhibition [2] 2.67% | viability increase [3] 0.1% | viability [4] 86.7% | viability [5] 89% | inhibition [6] 2.04% | RAM network inhibition [7] 0.95%

Cc1cccnc1NC(=O)c1c(O)c2ccccc2n(C)c1=O
inactive: growth inhibition [1] 3.49% | growth inhibition [2] 11.4% | viability increase [3] -3.77% | viability [4] 92% | viability [5] 98% | inhibition [6] -0.005% | RAM network inhibition [7] -1.38%

COc1ccc(OC)c2c1sc(=NC(=O)C(C)C)n2C
inactive: growth inhibition [1] -3.95% | growth inhibition [2] 17.4% | viability increase [3] -3.34% | viability [4] 79.2% | viability [5] 74.1% | inhibition [6] 0.575% | RAM network inhibition [7] 3%

CCCCNC(=O)C1c2cc(OC)c(OC)cc2C(=O)N(C)C1c1ccc(OC)cc1 (stereo not drawn)
inactive: growth inhibition [1] -7.31% | growth inhibition [2] -7.21% | viability increase [3] -2.49% | viability [4] 92.5% | viability [5] 98.4% | inhibition [6] 1.63% | RAM network inhibition [7] 1.97%

Cc1ccc2cc(-c3noc(C4CCCO4)n3)c(=O)[nH]c2c1 (stereo not drawn)
inactive: growth inhibition [1] -12.5% | growth inhibition [2] -7.12% | viability increase [3] -0.44% | viability [4] 108% | viability [5] 100% | inhibition [6] 0.82% | RAM network inhibition [7] 4.44%
